The record followed here is ChEMBL document CHEMBL1134232, “Phenylcyclohexene and phenylcyclohexadiene substituted compounds having retinoid antagonist activity” (Bioorg Med Chem Lett, 2001).

Usually IC50 stands for the concentration needed to halve the response being measured. A high value points to lower potency. In general, Kd refers to the free concentration of one partner at which half of the binding sites on the other are occupied at equilibrium, for simple one-to-one binding. By EC50 is commonly meant the concentration needed to bring the measured effect to its halfway point.

For assay [1], the target named is T1, Retinoic acid receptor alpha (Homo sapiens) (UniProt P10276).
T1 sequence (whole entry): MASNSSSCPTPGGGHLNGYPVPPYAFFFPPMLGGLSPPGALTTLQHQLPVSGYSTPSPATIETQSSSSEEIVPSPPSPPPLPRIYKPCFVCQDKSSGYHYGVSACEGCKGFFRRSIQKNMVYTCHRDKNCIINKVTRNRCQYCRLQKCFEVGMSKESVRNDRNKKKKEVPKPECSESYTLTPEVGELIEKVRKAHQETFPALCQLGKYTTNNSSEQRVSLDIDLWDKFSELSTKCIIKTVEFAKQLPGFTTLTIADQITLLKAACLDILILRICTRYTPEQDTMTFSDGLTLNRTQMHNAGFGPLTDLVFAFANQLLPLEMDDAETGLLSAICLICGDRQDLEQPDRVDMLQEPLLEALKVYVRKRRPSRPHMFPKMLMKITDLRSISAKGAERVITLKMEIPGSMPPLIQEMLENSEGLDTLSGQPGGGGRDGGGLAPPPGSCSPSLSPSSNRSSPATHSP
Briefly: Efficacy of TTNPB (10 nM) function at retinoic acid receptor alpha, antagonized at highest dose tested (10⁴ nM). A digest of the protocol:
(§1)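 In the RAR transactivation assay with 10 nM TTNPB, efficacy is the percent of TTNPB transcriptional activity antagonized at the highest dose tested (10⁴ nM). Each receptor subtype is tested separately.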

The target in assay [2] is T2, Retinoic acid receptor alpha (Homo sapiens, UniProt P10276).
T2 sequence (P10276 whole entry): T1 sequence (whole entry)
Briefly: Antagonist activity of TTNPB (10 nM) function at retinoic acid receptor alpha. It counts as functional. The procedure, abridged:
(§2)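 Transactivation assay run separately at RARα, RARβ and RARγ. Test compound is applied at varying concentrations against 10 nM TTNPB, held constant. Inhibition of TTNPB-driven transcriptional activation is measured, and IC50 is calculated as the half-maximal inhibition concentration.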

Assay [3] addresses T3, Retinoic acid receptor gamma (Homo sapiens, UniProt P13631).
T3 sequence (P13631 whole entry): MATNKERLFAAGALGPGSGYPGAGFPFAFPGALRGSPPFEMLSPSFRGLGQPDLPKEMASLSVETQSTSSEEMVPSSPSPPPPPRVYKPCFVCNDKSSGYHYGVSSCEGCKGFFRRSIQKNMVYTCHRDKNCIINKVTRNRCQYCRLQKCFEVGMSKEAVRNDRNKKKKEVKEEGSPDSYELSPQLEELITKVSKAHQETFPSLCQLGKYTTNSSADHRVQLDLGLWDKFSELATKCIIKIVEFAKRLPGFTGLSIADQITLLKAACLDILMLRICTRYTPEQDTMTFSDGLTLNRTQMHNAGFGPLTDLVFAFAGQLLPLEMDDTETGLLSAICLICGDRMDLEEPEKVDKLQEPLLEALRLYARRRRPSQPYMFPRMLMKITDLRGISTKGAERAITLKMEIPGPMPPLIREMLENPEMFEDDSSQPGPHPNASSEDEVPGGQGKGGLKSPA
Briefly: Antagonist activity of TTNPB (10 nM) function at retinoic acid receptor gamma. It counts as functional. The procedure, abridged: as §2

The target in assay [4] is T4, Retinoic acid receptor beta (Homo sapiens, UniProt P10826).
T4 sequence (P10826 whole entry): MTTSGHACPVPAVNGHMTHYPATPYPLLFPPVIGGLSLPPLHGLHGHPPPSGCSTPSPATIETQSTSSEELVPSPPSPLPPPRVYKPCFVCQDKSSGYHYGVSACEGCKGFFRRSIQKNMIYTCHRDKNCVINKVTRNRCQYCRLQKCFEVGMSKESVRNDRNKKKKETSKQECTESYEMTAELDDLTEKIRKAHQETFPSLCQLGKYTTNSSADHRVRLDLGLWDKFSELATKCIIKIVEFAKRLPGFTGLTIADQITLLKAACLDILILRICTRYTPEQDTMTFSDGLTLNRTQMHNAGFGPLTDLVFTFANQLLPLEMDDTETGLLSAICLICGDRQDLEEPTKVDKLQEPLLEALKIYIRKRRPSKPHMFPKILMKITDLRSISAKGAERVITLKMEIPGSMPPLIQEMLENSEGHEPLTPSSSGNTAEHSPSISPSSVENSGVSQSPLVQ
Put plainly: Antagonist activity of TTNPB (10 nM) function at retinoic acid receptor beta. It counts as functional. A digest of the protocol:
as §2

The target of assay [5] is T2, Retinoic acid receptor alpha. Briefly: Binding affinity towards retinoic acid receptor alpha was determined using [3H]ATRA (5 nM) as radioligand.
The target in assay [6] is T5, Retinoic acid receptor beta (Homo sapiens) (UniProt P10826).
T5 sequence (whole entry): T4 sequence (P10826 whole entry)
Briefly: Efficacy of TTNPB (10 nM) function at retinoic acid receptor beta (10 uM). A digest of the protocol: as §1

Assay [7] addresses T6, Retinoic acid receptor gamma (Homo sapiens) (UniProt P13631).
T6 sequence (whole entry): T3 sequence (P13631 whole entry)
Put plainly: Efficacy of TTNPB (10 nM) function at retinoic acid receptor gamma (10 uM). A digest of the protocol: as §1

The target of assay [8] is T4, Retinoic acid receptor beta. Put plainly: Binding affinity towards retinoic acid receptor beta was determined using [3H]ATRA (5 nM) as radioligand.
Assay [9] deals with T3, Retinoic acid receptor gamma. Put plainly: Binding affinity towards retinoic acid receptor gamma was determined using [3H]ATRA (5 nM) as radioligand.
In assay [10] the target is T4, Retinoic acid receptor beta. Briefly: Ability to inhibit TTNPB-induced transactivation at retinoic acid receptor beta.
Assay [11] addresses T2, Retinoic acid receptor alpha. Briefly: Ability to inhibit TTNPB-induced transactivation at retinoic acid receptor alpha.
Assay [12] addresses T3, Retinoic acid receptor gamma. Briefly: Ability to inhibit TTNPB-induced transactivation at retinoic acid receptor gamma.

As to `Cc1ccc(C2=CCC(C)(C)c3ccc(C#Cc4ccc(C(=O)O)cc4)cc32)cc1`, the figures for the Efficacy in assay [1], in assay [6] and in assay [7] were 91%, 97% and 98%, respectively. The IC50 is 31 nM in assay [2], 3 nM in [3] and 20 nM in assay [4]. This compound yielded a dissociation constant (Kd) in [5] of 17 nM.
For `CCc1ccc(C2=C(/C=C/C#Cc3ccc(C(=O)O)cc3)C(C)(C)CCC2)cc1`, the Efficacy was 97% in [1], 96% in [6] and 95% in assay [7]. The IC50 in assay [2] was 220 nM; in assay [3], 3 nM; in [4] it was 40 nM.
With `CC1(C)C=C(/C=C/C#Cc2ccc(C(=O)O)cc2)C(c2ccc(C(C)(C)C)cc2)=CC1`, the values for the Kd in assay [8], in [9] and in [5] were 87 nM, greater than 1000 nM and greater than 1000 nM, respectively.
On to `CC1(C)CCC(C)(C)c2cc(C/C=C/c3ccc(C(=O)O)cc3)ccc21`, for which the Kd in assay [8] turned out to be 5 nM; in assay [9] it was 26 nM; in [5], 36 nM. Moreover, the EC50 is 8 nM in assay [10], 30 nM in assay [11] and 4 nM in assay [12].
Regarding `CC1(C)CCCC(c2ccc(C(C)(C)C)cc2)=C1/C=C/C#Cc1ccc(C(=O)O)cc1`, the Efficacy in assay [1] was determined as 94%; in [6], 96%; in assay [7] it was 95%. The Kd came to 25 nM in [8], 331 nM in assay [9] and 875 nM in [5].
In the case of `Cc1ccc(C2=CCC(C)(C)C=C2/C=C/C#Cc2ccc(C(=O)O)cc2)cc1`, the Efficacy in [1] was 96%; in assay [6], 94%; in assay [7] it was 97%. Also, the Kd is 53 nM in [8], 31 nM in assay [9] and 252 nM in assay [5].
Consider `CC1=C(/C=C/C#Cc2ccc(C(=O)O)cc2)C(C)(C)CCC1`, for which the Kd in assay [8] amounted to 20 nM; in assay [9] it was 190 nM; in assay [5], 135 nM. For the same compound, the EC50 in [10] turned out to be 7 nM; in assay [11] it was 435 nM.
Regarding `Cc1ccc(C2=C(/C=C/C#Cc3ccc(C(=O)O)cc3)C(C)(C)CCC2)cc1`, the Efficacy in [1] amounted to 93%; in [6], 92%; in assay [7] it was 96%. The figures for the IC50 in assay [2], in assay [3] and in assay [4] were 210 nM, 5 nM and 22 nM, respectively.
